The results in this text go back to ChEMBL document CHEMBL1135500, “Highly antibacterial active aminoacyl penicillin conjugates with acylated bis-catecholate siderophores based on secondary diamino acids and related compounds” (2002).

Common to all, as to type: functional
Test [1] concerns Escherichia coli. Description: Siderophore activity determined using growth promoting assay in ATCC 25922 strain of Escherichia coli under iron limited conditions. The method in brief:
(§1)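 Growth promotion under iron limitation. Overnight Nutrient Agar cultures suspended in medium VA to 1 McFarland, then 1.5 mL mixed into 99 mL Al2O3-treated Hall-Ratledge agar (pH 6.8) with trace elements and EDDHA. 5 µL of 2 mM compound applied on 6 mm paper disks. Growth zone around disks measured after 18-20 h at 37 °C.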

The subject of test [2] is Pseudomonas aeruginosa. Nature of the test: Siderophore activity determined using growth promoting assay in ATCC 27853 strain of Pseudomonas aeruginosa under iron limited conditions. The method in brief:
as §1

Test [3] concerns Pseudomonas aeruginosa. Description: Siderophore activity determined using growth promoting assay in K799/WT strain of Pseudomonas aeruginosa under iron limited conditions. The method, boiled down:
as §1

In test [4] the test system is Pseudomonas aeruginosa. Description: (§2) Siderophore activity determined using growth promoting assay in NCTC-10662 strain of Pseudomonas aeruginosa under iron limited conditions. Set-up: unit not given beside the values. The method, boiled down:
as §1

For test [5], the system named is Pseudomonas aeruginosa. Description: Siderophore activity determined using growth promoting assay in SG137 strain of Pseudomonas aeruginosa under iron limited conditions. The method, boiled down: as §1
The test system of test [6] is Pseudomonas aeruginosa. Nature of the test: Siderophore activity determined using growth promoting assay in ATCC 9027 strain of Pseudomonas aeruginosa under iron limited conditions. The method in brief: as §1
For test [7], the system named is Pseudomonas aeruginosa. Described as §2. The method in brief: as §1
The test system of test [8] is Escherichia coli. Description: Influence of siderophore receptor on antibacterial activity in Escherichia coli (1875) using agar diffusion assay. The method in brief:
(§3)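 Agar diffusion in Nutrient Agar with E. coli K-12 mutants altered in catecholate siderophore receptors Cir, Fiu and FepA. 50 µL of a 0.2 mM compound solution filled into 9 mm agar wells, with clavulanic acid 10 µg/mL added to block the penicillinase selection marker. Inhibition zone diameters (mm) read after overnight incubation at 37 °C.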
A general note: In agar diffusion tests the substance spreads into inoculated agar from a disc or well.

Test [9] concerns Escherichia coli. Description: Influence of siderophore receptor on antibacterial activity in Escherichia coli (H873) using agar diffusion assay. The method in brief:
as §3

Test [10] relates to Escherichia coli. Description: Influence of siderophore receptor on antibacterial activity in Escherichia coli (H1443) using agar diffusion assay. The method in brief: as §3
Test [11] concerns Escherichia coli. Nature of the test: Influence of siderophore receptor on antibacterial activity in Escherichia coli (H1876) using agar diffusion assay. The method in brief: as §3
For test [12], the system named is Escherichia coli. Nature of the test: Influence of siderophore receptor on antibacterial activity in Escherichia coli (H1877) using agar diffusion assay. The method in brief: as §3
Test [13] concerns Escherichia coli. Description: In vitro antibacterial activity against ATCC 25922 strain of Escherichia coli. The method in brief:
(§4)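 MIC by microbroth dilution in Mueller-Hinton broth following NCCLS guidelines.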

Test [14] has as its system Klebsiella pneumoniae. Description: In vitro antibacterial activity against ATCC 100331 strain of Klebsiella pneumoniae. The method in brief: as §4
The subject of test [15] is Pseudomonas aeruginosa. Nature of the test: In vitro antibacterial activity against SG 137 strain of Pseudomonas aeruginosa. The method, boiled down:
as §4

For test [16], the system named is Serratia marcescens. Nature of the test: In vitro antibacterial activity against SG 621 strain of Serratia marcescens. The method, boiled down:
as §4

The test system of test [17] is Staphylococcus aureus. Description: In vitro antibacterial activity against SG 511 strain of Staphylococcus aureus. The method in brief:
as §4

Test [18] concerns Stenotrophomonas maltophilia. Nature of the test: In vitro antibacterial activity against GN 12873 strain of Stenotrophomonas maltophilia. The method, boiled down:
as §4

In test [19] the test system is Pseudomonas aeruginosa. Nature of the test: In vitro antibacterial activity against ATCC 27853 strain of Pseudomonas aeruginosa. The method in brief:
as §4

Converted amounts (≈) assume the structure as drawn. Bounds are passed on as bounds.

As to `COC(=O)Oc1cccc(C(=O)N(CCCn2c(=O)oc3c(OC(=O)OC)cccc3c2=O)C(C)CCC(=O)O)c1OC(=O)OC` (configuration not stated), the Activity in [1] was 15; in test [2], 13; in test [3] it was 14; in test [4] it was 20; in [5], 15.
Regarding `CC(=O)N(O)CCCCCNC(=O)CCC(=O)N(O)CCCCCNC(=O)CCC(=O)N(O)CCCCCN` [DEFEROXAMINE], the Activity in test [1] amounted to 38; in test [2], 35; in [6], 35; in [3], 36; in test [4] it was 30; in test [5], 30.
For the compound `CC(=O)Oc1cccc(C(=O)NCCCCN(CC(=O)O)C(=O)c2cccc(OC(C)=O)c2OC(C)=O)c1OC(C)=O`, the Activity was 28 in test [1]; 20 in [2]; 20 in test [6]; 25 in [3]; 25 in test [7]; 26 in test [5].
What is called MIC is the smallest concentration in the dilution series that meets the test's criterion for growth inhibition. As for `COC(=O)Oc1cccc(C(=O)N(CCCn2c(=O)oc3c(OC(=O)OC)cccc3c2=O)C(C)C(=O)NC(C(=O)NC2C(=O)N3C2SC(C)(C)C3C(=O)O)c2ccccc2)c1OC(=O)OC` (configuration not stated), the Zone of inhibition in test [8] was determined as 22 mm; in [9] it was 25 mm; in test [10] it was 24.5 mm; in [11], 11.5 mm; in test [12], 22.5 mm. Also, the MIC in [13] was 0.4 µg/mL (≈ 0.421 µM); in [14], under 0.05 µg/mL; in test [15], 0.1 µg/mL (≈ 0.105 µM); in [16], 0.2 µg/mL (≈ 0.211 µM); in test [17], 1.56 µg/mL (≈ 1.64 µM); in test [18], 0.4 µg/mL (≈ 0.421 µM). In [19], this compound came in with an MIC of 3.12 µg/mL (≈ 3.28 µM).
For the compound `CC(=O)Oc1cccc(C(=O)NCCCCN(Cc2ccccc2OCC(=O)O)C(=O)c2cccc(OC(C)=O)c2OC(C)=O)c1OC(C)=O`, the Activity turned out to be 26 in [1]; 18 in test [2]; 26 in [6]; 25 in test [3]; 27 in [4].
For `COC(=O)Oc1cccc(C(=O)N(C)CCCN(CC(=O)O)C(=O)c2cccc(OC(=O)OC)c2OC(=O)OC)c1OC(=O)OC`, the Activity in [1] came to 20; in [2], 15; in test [6] it was 13; in test [3], 25; in test [4], 18; in test [5], 9.
For `COC(=O)Oc1cc(Br)cc(C(=O)N(C)CCCN(CC(=O)O)C(=O)c2cc(Br)cc(OC(=O)OC)c2OC(=O)OC)c1OC(=O)OC`, the Activity in test [1] worked out at 32; in test [2] it was 22; in [6], 20; in [3], 27; in test [4], 27; in [5], 25.
Regarding `COC(=O)Oc1cccc(C(=O)N(CCCn2c(=O)oc3c(OC(=O)OC)cccc3c2=O)C(C)C(=O)O)c1OC(=O)OC` (configuration not stated), the Activity in [1] worked out at 22; in test [2], 15; in test [3] it was 22; in test [4] it was 25; in test [5], 19.
Turning to `CC(=O)Oc1ccc(C(=O)NCCCCN(CC(=O)O)C(=O)c2ccc(OC(C)=O)c(OC(C)=O)c2)cc1OC(C)=O`, the Activity was determined as 21 in [1]; 25 in test [2]; 19 in [6]; 20 in test [3]; 14 in [4]; 10 in test [5].
As to `CC(=O)Oc1cccc(C(=O)NCCCCN(Cc2ccccc2C(=O)O)C(=O)c2cccc(OC(C)=O)c2OC(C)=O)c1OC(C)=O`, the Activity was determined as 27 in [1]; 22 in [2]; 15 in test [3]; 23 in test [4]; 21 in [5].
As for `COC(=O)Oc1cccc2c(=O)n(-c3cc(C(=O)O)cc(-n4c(=O)oc5c(OC(=O)OC)cccc5c4=O)c3)c(=O)oc12`, the Activity in [1] came to 20; in test [2] it was 15; in test [6] it was 20; in test [4], 18; in [5] it was 25.
As for `COC(=O)Oc1cccc(C(=O)N(CCCCn2c(=O)oc3c(OC(=O)OC)cccc3c2=O)CC(=O)O)c1OC(=O)OC`, the Activity amounted to 30 in [1]; 18 in test [2]; 23 in test [3]; 24 in [4]; 27 in [5].
Regarding `CC(=O)Oc1cccc(C(=O)Nc2cc(NC(=O)c3cccc(OC(C)=O)c3OC(C)=O)cc(C(=O)O)c2)c1OC(C)=O`, the Activity in [1] came out at 27; in [2], 0; in test [6] it was 10; in [4], 17; in test [5], 20.
Turning to `COC(=O)Oc1cccc2c(=O)n(CCC(=O)Nc3cc(NC(=O)CCn4c(=O)oc5c(OC(=O)OC)cccc5c4=O)cc(C(=O)O)c3)c(=O)oc12`, the Activity in test [1] is 20; in test [2], 18; in test [6], 20; in test [4], 20; in test [5], 23.
For the compound `CC(=O)Oc1cccc(C(=O)NCCCCCN(CC(=O)O)C(=O)c2cccc(OC(C)=O)c2OC(C)=O)c1OC(C)=O`, the Activity worked out at 27 in test [1]; 30 in test [2]; 20 in test [6]; 25 in test [3]; 30 in test [4]; 28 in [5].
Consider `CC(=O)Oc1cccc(C(=O)N(C)CCCN(Cc2ccccc2C(=O)O)C(=O)c2cccc(OC(C)=O)c2OC(C)=O)c1OC(C)=O`, for which the Activity in test [1] came to 21; in test [2], 20; in test [3] it was 17; in [4], 18; in test [5], 19.
For the compound `CC(=O)Oc1cccc(C(=O)N(C)CCCN(CC(=O)O)C(=O)c2cccc(OC(C)=O)c2OC(C)=O)c1OC(C)=O`, the Activity in [1] amounted to 20; in [2], 19; in test [6] it was 18; in [3], 22; in test [4] it was 23; in test [5] it was 15.
As for `COC(=O)Oc1cc(Cl)c(Cl)c(C(=O)N(C)CCCN(CC(=O)O)C(=O)c2c(Cl)c(Cl)cc(OC(=O)OC)c2OC(=O)OC)c1OC(=O)OC`, the Activity was found to be 30 in test [1]; 25 in test [2]; 25 in test [6]; 25 in [3]; 30 in test [4]; 30 in test [5].
Turning to `COC(=O)Oc1cc(Cl)cc(C(=O)N(C)CCCN(CC(=O)O)C(=O)c2cc(Cl)cc(OC(=O)OC)c2OC(=O)OC)c1OC(=O)OC`, the Activity came to 30 in test [1]; 25 in test [2]; 24 in test [6]; 25 in test [3]; 25 in test [4]; 26 in test [5].
As to `COC(=O)Oc1cccc2c(=O)n(CC(=O)Nc3cc(NC(=O)Cn4c(=O)oc5c(OC(=O)OC)cccc5c4=O)cc(C(=O)O)c3)c(=O)oc12`, the Activity in test [1] was 15; in test [2], 15; in test [6], 20; in test [4], 20; in test [5], 20.
Take `CC(=O)Oc1cccc(C(=O)NCCCCN(Cc2ccc(OCC(=O)O)cc2)C(=O)c2cccc(OC(C)=O)c2OC(C)=O)c1OC(C)=O`: the Activity in test [1] was 27; in test [2], 22; in test [6], 25; in [3] it was 12; in test [4], 23; in test [5] it was 19.
